The source of these data is ChEMBL document CHEMBL4270599, “Synthesis of a 3'-C-ethynyl-β-d-ribofuranose purine nucleoside library: Discovery of C7-deazapurine analogs as potent antiproliferative nucleosides” (Eur J Med Chem, 2018).

One data set deals with L1210. The data set is described as follows: Antiproliferative activity against mouse L1210 cells after 48 hrs by Coulter counter method. The data set is classed as functional, cell-based. Particulars: L1210, 48 h. The method, boiled down:
(§1)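 Cell count assay in 96-well microtiter plates; (5–7.5) × 10⁴ tumor cells per well plus test compound. Cells proliferated at 37 °C in humidified CO₂-controlled atmosphere, 48 h for murine leukemia L1210, 72 h for human lymphocytic CEM and cervix carcinoma HeLa. Counted by Coulter counter; IC₅₀ is the concentration that inhibits proliferation by 50%.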

Another data set has as its system CCRF-CEM. The data set is described as follows: Antiproliferative activity against human CEM cells after 72 hrs by Coulter counter method. The data set is classed as functional, cell-based. The method, boiled down:
as §1

Another data set deals with HeLa. The data set can be described thus: Antiproliferative activity against human HeLa cells after 72 hrs by Coulter counter method. The data set is classed as functional, cell-based. In a few lines: as §1
The subject of data set [1] is Human alphaherpesvirus 1. The data set can be described thus: Antiviral activity against Human herpesvirus 1 KOS strain infected in HELF cells assessed as inhibition of virus-induced cytopathogenicity. The data set is classed as functional, organism-based. Particulars: Human alphaherpesvirus 1, KOS. The method, boiled down:
(§2)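 Confluent human embryonic lung fibroblast monolayers in 96-well plates were infected with 100 CCID50 of virus or, for VZV, 20 PFU, in the presence of varying compound concentrations. For HCMV/VZV-type assays, residual virus was removed after 1–2 h before compound addition. Cytopathicity or plaque formation was scored once complete in untreated infected controls. Highest concentration tested was 100 μM.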
Background: Protection from cytopathic effect is a common read-out in antiviral testing.

A further data set concerns Human alphaherpesvirus 2. The data set is described as follows: Antiviral activity against Human herpesvirus 2 G strain infected in HELF cells assessed as inhibition of virus-induced cytopathogenicity. The data set is classed as functional, organism-based. To be noted: Human alphaherpesvirus 2, strain G. In a few lines:
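Confluent Hel fibroblast cultures in 96-well plates inoculated with 100 CCID₅₀ virus in presence of varying compound concentrations. Cytopathicity recorded once complete in untreated virus-infected controls. EC₅₀ is the concentration reducing virus-induced cytopathogenicity by 50%; compounds tested up to 100 μM.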

For data set [2], the system named is Human alphaherpesvirus 1. The data set is described as follows: Antiviral activity against thymidine kinase-deficient acyclovir-resistant Human herpesvirus 1 KOS strain infected in HELF cells assessed as inhibition of virus-induced cytopathogenicity. The data set is classed as functional, organism-based. To be noted: Human alphaherpesvirus 1, KOS. In a few lines: as §2

A short description of data set [3]: Cytotoxicity against HELF cells assessed as alteration of cell morphology by microscopic analysis. The data set is classed as cell-based. Particulars: human. The method, boiled down: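 Uninfected Hel fibroblast cultures exposed to compound alongside antiviral assays. Minimal cytotoxic concentration (MCC) is the concentration giving microscopically visible alteration of normal cell morphology.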

The nature of data set [4]: Cytotoxicity against HELF cells after by Coulter counter method. Particulars: human. The data set is classed as cell-based. In a few lines: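 Hel fibroblast proliferation measured by Coulter Counter cell count in presence of compound. CC₅₀ is the concentration (μM) reducing cell proliferation by 50%.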
For data set [5], the system named is Human alphaherpesvirus 3. The data set can be described thus: Antiviral activity against thymidine kinase-deficient Varicella Zoster virus Oka strain infected in HELF cells assessed as inhibition of virus-induced plaque formation. The data set is classed as functional, organism-based. To be noted: Human alphaherpesvirus 3, strain Oka vaccine. The method, boiled down: as §2

Data set [6] has as its system Human alphaherpesvirus 3. The data set can be described thus: Antiviral activity against thymidine kinase-deficient Varicella Zoster virus 07-1 strain infected in HELF cells assessed as inhibition of virus-induced plaque formation. The data set is classed as functional, organism-based. Particulars: Human alphaherpesvirus 3, 07-1, HELF. In a few lines:
as §2

Data set [7] deals with Human betaherpesvirus 5. The data set is described as follows: Antiviral activity against Human cytomegalovirus AD169 strain infected in HELF cells assessed as inhibition of virus-induced cytopathogenicity. Particulars: Human betaherpesvirus 5, AD169, HELF. The data set is classed as functional, organism-based. The method, boiled down:
(§3)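 Confluent human embryonic lung fibroblasts in 96-well plates inoculated with 100 CCID₅₀ HCMV. Residual virus removed after 1–2 h, then cultures incubated with varying compound concentrations. Cytopathicity scored once complete in untreated infected controls. EC₅₀ is the concentration reducing virus-induced cytopathicity by 50%.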

Data set [8] has as its system Human betaherpesvirus 5. The data set can be described thus: Antiviral activity against Human cytomegalovirus Davis strain infected in HELF cells assessed as inhibition of virus-induced cytopathogenicity. The data set is classed as functional, organism-based. Particulars: Human betaherpesvirus 5, Davis. In a few lines: as §3

On to `C#C[C@@]1(O)[C@@H](CO)O[C@@H](n2cc(Br)c3c(Cl)ccnc32)[C@@H]1O`, for which the values for the concentration for half-maximal inhibition (IC50) with L1210, with CCRF-CEM and with HeLa were 30 µM, 0.56 µM and 0.89 µM, respectively. The EC50 (usually the concentration at which the effect is half-maximal) in the data set with Human alphaherpesvirus 1 [1] is 6.67 µM; in the data set with Human alphaherpesvirus 2, over 100 µM; with Human alphaherpesvirus 1 [2], 5.83 µM; with Human alphaherpesvirus 3 [5] it was 2.76 µM; with Human alphaherpesvirus 3 [6], 2.27 µM; with Human betaherpesvirus 5 [7], 0.36 µM. Further, the half-maximal effective concentration (EC50) in the data set on Human betaherpesvirus 5 [8] worked out at 0.35 µM. Moreover, the MCC in data set [3] was at least 100 µM. In addition, it took 0.35 µM to reach half-maximal cytotoxicity in data set [4] (CC50).

`C#C[C@@]1(O)[C@@H](CO)O[C@@H](n2cc(I)c3c(Cl)ccnc32)[C@@H]1O`: the IC50 (as a rule, the midpoint of a concentration-inhibition curve) in the data set with L1210 is 20 µM; in the data set with CCRF-CEM it was 0.26 µM; in the data set on HeLa it was 1.1 µM. Further, the EC50 in the data set on Human alphaherpesvirus 1 [1] was over 100 µM; with Human alphaherpesvirus 2 it was over 100 µM; with Human alphaherpesvirus 1 [2] it was over 100 µM; in the data set on Human alphaherpesvirus 3 [5], 9.82 µM; with Human alphaherpesvirus 3 [6], 8.26 µM; in the data set with Human betaherpesvirus 5 [7], 2.31 µM. The EC50 in the data set with Human betaherpesvirus 5 [8] amounted to 0.66 µM. Further, in data set [3], the MCC lay within 20 to 100 µM. Also, the CC50 (in general, the concentration at which the toxic effect on the cells reaches its halfway point) in data set [4] worked out at 0.16 µM.

For the compound `Nc1nc2c(ncn2COC(CO)CO)c(=O)[nH]1` [GANCICLOVIR], the MCC in [3] was 100 to 350 µM.

As to `C#C[C@@]1(O)[C@@H](CO)O[C@@H](n2cc(-c3ccco3)c3c(N)ncnc32)[C@@H]1O`, the values for the half-maximal inhibitory concentration (IC50) with L1210, in the data set with CCRF-CEM and in the data set on HeLa were 30 µM, 17 µM and 14 µM, respectively.

As to `C#C[C@@]1(O)[C@@H](CO)O[C@@H](n2cc(Cl)c3c(N)ccnc32)[C@@H]1O`, the IC50 is 0.98 µM with L1210, 5.4 µM in the data set on CCRF-CEM and 1.7 µM in the data set with HeLa. In data set [3], the MCC was at least 100 µM. For the same compound, the EC50 is over 100 µM in the data set with Human alphaherpesvirus 3 [5], 17.5 µM in the data set on Human alphaherpesvirus 3 [6], over 100 µM in the data set with Human betaherpesvirus 5 [7] and 20 µM in the data set with Human betaherpesvirus 5 [8].

As to `C#C[C@@]1(O)[C@@H](CO)O[C@@H](n2cc(I)c3c(N)ccnc32)[C@@H]1O`, the IC50 with L1210 turned out to be 0.044 µM; in the data set on CCRF-CEM it was 0.31 µM; in the data set on HeLa, 0.18 µM.

Regarding `C#C[C@@]1(O)[C@@H](CO)O[C@@H](n2cnc3c(-c4ccc(Cl)cc4)ncnc32)[C@@H]1O`, the half-maximal inhibitory concentration (IC50) in the data set with L1210 was 225 µM; in the data set on CCRF-CEM, 124 µM; in the data set on HeLa it was 170 µM.

With `C#C[C@@]1(O)[C@@H](CO)O[C@@H](n2c(C(F)(F)F)cc3c(N)ncnc32)[C@@H]1O`, the IC50 in the data set with L1210, with CCRF-CEM and in the data set with HeLa was over 250 µM each time.

For `C#C[C@@]1(O)[C@@H](CO)O[C@@H](n2cc(C(F)(F)F)c3c(N)ncnc32)[C@@H]1O`, the IC50 with L1210 was 0.11 µM; in the data set on CCRF-CEM it was 0.36 µM; in the data set on HeLa, 0.75 µM.

For the compound `Nc1nc2c(ncn2COCCO)c(=O)[nH]1` [ACYCLOVIR], the MCC in [3] was 250 to 440 µM. The CC50 in data set [4] is over 440 µM.

On to `CC[C@@]1(O)[C@@H](CO)O[C@@H](n2cc(Cl)c3c(N)ncnc32)[C@@H]1O`, for which the IC50 in the data set with L1210 was found to be 1.2 µM; in the data set on CCRF-CEM it was 2.6 µM; in the data set on HeLa, 4.4 µM. The EC50 in the data set with Human alphaherpesvirus 1 [1] amounted to 2.1 µM; in the data set with Human alphaherpesvirus 2, 0.63 µM; with Human alphaherpesvirus 1 [2], 1.27 µM; in the data set on Human alphaherpesvirus 3 [5], 1.71 µM; in the data set on Human alphaherpesvirus 3 [6], 3.74 µM; with Human betaherpesvirus 5 [7], 1.79 µM. In addition, the concentration for a half-maximal effect (EC50) with Human betaherpesvirus 5 [8] was over 4 µM. Also, in data set [3], the MCC lay in the range of 4 to 20 µM. Also, the CC50 in data set [4] is 3.41 µM.

For the compound `Nc1ccn(C[C@@H](CO)OCP(=O)(O)O)c(=O)n1` [CIDOFOVIR], the concentration giving a half-maximal response (EC50) stood at 1.5 µM with Human alphaherpesvirus 1 [1], 1.2 µM in the data set with Human alphaherpesvirus 2, 1.59 µM in the data set on Human betaherpesvirus 5 [7] and 1.45 µM with Human betaherpesvirus 5 [8]. Further, the MCC in [3] is 250 to 300 µM.

Turning to `C#C[C@@]1(O)[C@@H](CO)O[C@@H](n2cnc3c(-c4ccc(OC)cc4)ncnc32)[C@@H]1O`, the IC50 in the data set on L1210, in the data set on CCRF-CEM and with HeLa was over 250 µM each time.

Consider `C#C[C@@]1(O)[C@@H](CO)O[C@@H](n2cnc3c(-c4ccc(C)cc4)ncnc32)[C@@H]1O`, for which the IC50 is 205 µM in the data set with L1210, 154 µM in the data set on CCRF-CEM and over 250 µM in the data set on HeLa.

As for `C#Cc1cn([C@@H]2O[C@H](CO)[C@](O)(C#C)[C@H]2O)c2ncnc(N)c12`, the 50% inhibitory concentration (IC50) in the data set with L1210 was determined as 159 µM; in the data set on CCRF-CEM, 63 µM; in the data set with HeLa, 114 µM.

With `C#C[C@@]1(O)[C@@H](CO)O[C@@H](n2cnc3c(-c4ccccc4)ncnc32)[C@@H]1O`, the IC50 in the data set with L1210, with CCRF-CEM and in the data set with HeLa was over 250 µM each time.

Regarding `C#C[C@@]1(O)[C@@H](CO)O[C@@H](n2cc(Cl)c3c(Cl)ccnc32)[C@@H]1O`, the IC50 in the data set on L1210 stood at 75 µM; in the data set on CCRF-CEM it was 1.3 µM; in the data set with HeLa, 6.3 µM. Besides, the 50% effective concentration (EC50) in the data set on Human alphaherpesvirus 1 [1] was 16.3 µM; in the data set on Human alphaherpesvirus 2, over 100 µM; with Human alphaherpesvirus 1 [2], 10.6 µM; in the data set on Human alphaherpesvirus 3 [5], 16.6 µM; in the data set on Human alphaherpesvirus 3 [6], 3.06 µM; in the data set with Human betaherpesvirus 5 [7], 0.51 µM. In addition, the 50% effective concentration (EC50) with Human betaherpesvirus 5 [8] is 0.53 µM. The MCC in data set [3] lay in the range of 20 to 100 µM. This compound showed a CC50 in [4] of 5.25 µM.

As to `C#C[C@@]1(O)[C@@H](CO)O[C@@H](n2cnc3c(N)ncnc32)[C@@H]1O`, the EC50 in the data set with Human alphaherpesvirus 1 [1] was over 4 µM; with Human alphaherpesvirus 2, over 4 µM; in the data set with Human alphaherpesvirus 1 [2], over 4 µM; with Human alphaherpesvirus 3 [5], 1.82 µM; with Human alphaherpesvirus 3 [6] it was 1.64 µM; in the data set with Human betaherpesvirus 5 [7] it was at least 4 µM. Also, the EC50 in the data set on Human betaherpesvirus 5 [8] was at least 4 µM. Also, the MCC in data set [3] worked out at 20 µM. The same compound gave a CC50 in data set [4] (HELF cells) of 0.7 to 0.73 µM.

Take `C#C[C@@]1(O)[C@@H](CO)O[C@@H](n2cnc3c(-c4ccc(F)cc4)ncnc32)[C@@H]1O`: the IC50 with L1210 is over 250 µM; in the data set on CCRF-CEM it was 223 µM; with HeLa, 220 µM.

Turning to `C#C[C@@]1(O)[C@@H](CO)O[C@@H](n2ccc3c(Cl)ccnc32)[C@@H]1O`, the 50% inhibitory concentration (IC50) came out at 197 µM in the data set with L1210, 86 µM in the data set on CCRF-CEM and 135 µM in the data set with HeLa. The half-maximal effective concentration (EC50) with Human alphaherpesvirus 1 [1], with Human alphaherpesvirus 2, with Human alphaherpesvirus 1 [2], in the data set on Human alphaherpesvirus 3 [5], with Human alphaherpesvirus 3 [6] and with Human betaherpesvirus 5 [7] was over 100 µM throughout. Also, in the data set on Human betaherpesvirus 5 [8], the concentration giving a half-maximal response (EC50) was over 100 µM. Also, the MCC in [3] was in the range of 20 to 100 µM.
